Data on two molecules can be found in ChEMBL document CHEMBL2203121, “DNA cleavage induced by antitumor antibiotic leinamycin and its biological consequences” (Bioorg Med Chem, 2012).

The subject of assay [1] is Nucleic Acid. Briefly: Induction of DNA cleavage in 32P-labeled oligomer duplex Sp25 DNA at 2 ug/ml to 100 ug/ml after 24 hrs by PAGE analysis without hot piperidine treatment. The format is nucleic-acid assay. An outline of the steps: (§1)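 5'-32P-end-labelled, gel-purified Sp25 duplex (100 fmol) was incubated with leinamycin at 37°C in 20 mM Tris-HCl pH 7.6, 20 mM NaCl, 1 mM DTT, with no piperidine step. Unreacted drug was removed on a G-10 column. Fragments were resolved on 16% urea-PAGE and quantified by phosphorimaging.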

The test system of the next assay is Xrs-5. Briefly: Cytotoxicity against chinese hamster kU86-mutant Xrs-5 cells assessed as cell survival by clonogenic survival assay. The format is functional, cell-based. The following applies: Cricetulus griseus. An outline of the steps:
(§2)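 CHO lines from repair-proficient and repair-mutant backgrounds, grown in RPMI1640 with 10% FCS. Cells plated in triplicate at 400 cells/well and dosed 24 h later with a range of leinamycin concentrations. Colonies grew 14 days and were stained with 1% methylene blue in 50% ethanol. Dye was eluted in isopropanol with 0.4 M HCl and read at 595 nm for relative survival.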

The nature of assay [2]: Cytotoxicity against chinese hamster NER-mutant UV5 cells assessed as cell survival by clonogenic survival assay. The format is functional, cell-based. The following applies: Cricetulus griseus. An outline of the steps:
as §2

Assay [3] relates to Nucleic Acid. The assay can be described thus: Induction of DNA cleavage in 32P-labeled oligomer duplex Sp25 DNA up to 24 hrs by PAGE analysis without hot piperidine treatment. The format is nucleic-acid assay. Summed up:
as §1

A short description of assay [4]: Cytotoxicity against chinese hamster NER-mutant UV41 cells assessed as cell survival by clonogenic survival assay. The assay is classed as functional, cell-based. The following applies: Cricetulus griseus. An outline of the steps: as §2
Assay [5] has as its system CHO-AA8. The assay can be described thus: Cytotoxicity against chinese hamster AA8 cells assessed as cell survival by clonogenic survival assay. The format is functional, cell-based. To be noted: Cricetulus griseus. Summed up: as §2
Assay [6] has as its system Nucleic Acid. The assay can be described thus: Induction of DNA cleavage in 32P-labeled oligomer duplex Sp25 DNA after 8 hrs by PAGE analysis with hot piperidine treatment. The assay is classed as nucleic-acid assay. Summed up:
(§3)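 5'-32P-end-labelled, gel-purified Sp25 duplex (100 fmol) was incubated with leinamycin at 37°C in 20 mM Tris-HCl pH 7.6, 20 mM NaCl, 1 mM DTT. Drug was removed on a G-10 column, then DNA was heated 30 min in 1 M piperidine. Products were run on 16% urea-PAGE and quantified by phosphorimaging.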

For assay [7], the system named is CHO-AA8. The assay can be described thus: Ratio for chinese hamster AA8 cells to chinese hamster BER-mutant EM9 cells. The assay is classed as functional, Cricetulus griseus.
Assay [8] can be described thus: Cytotoxicity against chinese hamster NER-mutant UV135 cells assessed as cell survival by clonogenic survival assay. The assay is classed as functional, cell-based. The following applies: Cricetulus griseus. Summed up:
as §2

A further assay is filed under the species Cricetulus griseus. The assay can be described thus: Cytotoxicity against chinese hamster BER-mutant EM9 cells assessed as cell survival by clonogenic survival assay. The assay is classed as functional, cell-based. An outline of the steps: as §2
A short description of assay [9]: Cytotoxicity against human MiaPaCa cells by MTT assay. The format is functional, cell-based. The following applies: MIA PaCa-2. An outline of the steps:
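MiaPaCa cells in RPMI1640 with 10% FCS were exposed to leinamycin. Viability was read by MTT reduction to formazan, with absorbance of solubilised formazan at 595 nm. Survival was determined in triplicate with ±SE.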

Assay [10] can be described thus: Cytotoxicity against human MiaPaCa cells assessed as potentiation of methoxyamine-mediated cytotoxicity by MTT assay. To be noted: MIA PaCa-2. The assay is classed as functional, cell-based. Summed up:
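MiaPaCa cells in RPMI1640 with 10% FCS were given leinamycin alone or combined with methoxyamine, a BER inhibitor, tested alone up to 25 mM. Survival was measured by MTT, reading solubilised formazan at 595 nm, in triplicate with ±SE.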
(Tetrazolium assays rely on reduction of a dye to a coloured formazan, in cell work by metabolically active cells.)

For assay [11], the system named is Nucleic Acid. The assay can be described thus: Induction of DNA cleavage in 32P-labeled oligomer duplex Sp25 DNA at 2 ug/ml to 100 ug/ml after 24 hrs by PAGE analysis followed by hot piperidine treatment. The assay is classed as nucleic-acid assay. An outline of the steps: as §3
The test system of assay [12] is Nucleic Acid. Briefly: Inhibition of leinamycin-induced strand breaks in 32P-labeled 25-bp oligomer duplex Sp25 DNA at 1mM after 24 hrs by PAGE analysis without hot piperidine treatment. The format is nucleic-acid assay. An outline of the steps:
(§4)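 5'-32P-end-labeled Sp25 duplex (100 fmol) exposed at 37°C for 24 h to leinamycin, Fe(II)-bleomycin or 1 mM MMS with rising methoxyamine levels in 20 mM Tris–HCl pH 7.6, 20 mM NaCl, 1 mM DTT; unreacted drug removed by Sephadex G-10; no piperidine step; denaturing 16% urea–acrylamide gel, PhosphorImager scan.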

For assay [13], the system named is Nucleic Acid. Briefly: Inhibition of Leinamycin-induced strand breaks in 32P-labeled 25-bp oligomer duplex Sp25 DNA at 1mM by PAGE analysis followed by hot piperidine treatment. The format is nucleic-acid assay. Summed up:
(§5)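 5'-32P-end-labeled duplex Sp25 (100 fmol), gel-purified, incubated at 37°C for 24 h with leinamycin, Fe(II)-bleomycin or 1 mM MMS plus increasing methoxyamine in 20 mM Tris–HCl pH 7.6, 20 mM NaCl, 1 mM DTT; drug removed on Sephadex G-10; then 1 M piperidine, 90°C, 30 min; 16% urea–acrylamide gel, PhosphorImager quantification.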

The subject of assay [14] is Nucleic Acid. Briefly: Inhibition of bleomycin-induced strand breaks in 32P-labeled 25-bp oligomer duplex Sp25 DNA at 1 mM after 24 hrs by PAGE analysis followed by hot piperidine treatment. The format is nucleic-acid assay. An outline of the steps: as §5
A short description of assay [15]: Potentiation of leinamycin-induced cytotoxicity in human MiaPaCa cells by MTT assay. The assay is classed as functional. Summed up:
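MiaPaCa cells grown in RPMI1640 with 10% FCS, exposed to methoxyamine (up to 25 mM), leinamycin or both; viability by MTT reduction, formazan solubilized and read at 595 nm; triplicate determinations, bars ±SE.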

Assay [16] deals with Nucleic Acid. The assay can be described thus: Inhibition of methyl methanesulfonate-induced strand breaks in 32P-labeled 25-bp oligomer duplex Sp25 DNA at 1 mM by PAGE analysis without hot piperidine treatment. The format is nucleic-acid assay. An outline of the steps:
as §4

Assay [17] concerns Nucleic Acid. Briefly: Inhibition of bleomycin-induced strand breaks in 32P-labeled 25-bp oligomer duplex Sp25 DNA at 1 mM by PAGE analysis without hot piperidine treatment. The format is nucleic-acid assay. Summed up: as §4
In assay [18] the test system is Nucleic Acid. Briefly: Inhibition of methylmethanesulfonate-induced strand breaks in 32P-labeled 25-bp oligomer duplex Sp25 DNA at 1 mM after 24 hrs by PAGE analysis followed by hot piperidine treatment. The assay is classed as nucleic-acid assay. An outline of the steps: as §5
The test system of assay [19] is Nucleic Acid. Briefly: Inhibition of Leinamycin-induced strand breaks in 32P-labeled 25-bp oligomer duplex Sp25 DNA after 24 hrs by PAGE analysis without hot piperidine treatment. The format is nucleic-acid assay. Summed up: as §4
Assay [20] relates to Nucleic Acid. Briefly: Inhibition of Leinamycin-induced strand breaks in 32P-labeled 25-bp oligomer duplex Sp25 DNA after 24 hrs by PAGE analysis followed by hot piperidine treatment. The assay is classed as nucleic-acid assay. An outline of the steps: as §5

Converted amounts (≈) assume the structure as drawn. The source made the active and inactive calls. No cut-off for these calls is given here.

By IC50 is commonly meant the concentration needed to halve the response being measured. On to `C/C1=C\[C@@H](O)C(=O)/C=C/C=C\c2csc(n2)[C@@H](C)NC(=O)C[C@@]2(CC1)[S+]([O-])SC(=O)[C@]2(C)O` (some centres not stated) [LEINAMYCIN], for which the Activity result in the assay on Nucleic Acid [1] and in the assay with Nucleic Acid [11] was “Dose-dependent effect” each time. Also, the result in the assay with Xrs-5, in the assay with Nucleic Acid [3], in the assay on Nucleic Acid [6] and in the assay listed under Cricetulus griseus was Active. Moreover, the concentration for half-maximal inhibition (IC50) in assay [2] came to 3 ng/mL (≈ 5.87 nM); in [4], 3 ng/mL (≈ 5.87 nM); in the assay on CHO-AA8 [5], 10 ng/mL (≈ 19.6 nM); in assay [8], 2 ng/mL (≈ 3.92 nM); in [9], 40 ng/mL (≈ 78.3 nM); in [10] it was 15 ng/mL. Moreover, the Ratio in the assay on CHO-AA8 [7] is listed as above 3.

As to `CON` [METHOXYAMINE], the outcome in the assay with Nucleic Acid [12], in the assay with Nucleic Acid [13], in the assay on Nucleic Acid [14], in the assay on Nucleic Acid [16], with Nucleic Acid [17] and in the assay on Nucleic Acid [18] was inactive. Besides, the “fold change (FC)” value in [15] is 2.5. Besides, the outcome in the assay on Nucleic Acid [19] and with Nucleic Acid [20] was Active.
